# CHRM4 antagonist: human M4 muscarinic receptor antagonists, primary screen, CHO cells, Fluo-8 calcium fluorescence | Muscarinic acetylcholine receptor M4 (Homo sapiens), P08173 | CHO-hM4 cells, ACh EC80 | inhibition, % at 3 µM | 0.73% of 360,000 active | AID 624125, 2012;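 active means inhibition above its plate's cutoff, the mean inhibition of sample wells plus 3 SD, cut at about 27% in these data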;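 further: 0% = acetylcholine EC80 with DMSO and 100% = DMSO without agonist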
# CHRM5 agonist: human M5 muscarinic receptor agonists, primary screen, CHO-K1 cells, Fluo-8 calcium fluorescence. Muscarinic acetylcholine receptor M5 (Homo sapiens), P08912. CHO-K1 hM5 cells; 0% DMSO wells, 100% maximal acetylcholine response. 0.19% of 360,000 active. activation, % at 3 µM;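 active means activation above the run's mean over test compounds plus 3 SD, cut at about 23% in these data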;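 further: signal is peak over basal fluorescence ratio across the kinetic read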
# Target sequence (P08912 whole entry, looked up): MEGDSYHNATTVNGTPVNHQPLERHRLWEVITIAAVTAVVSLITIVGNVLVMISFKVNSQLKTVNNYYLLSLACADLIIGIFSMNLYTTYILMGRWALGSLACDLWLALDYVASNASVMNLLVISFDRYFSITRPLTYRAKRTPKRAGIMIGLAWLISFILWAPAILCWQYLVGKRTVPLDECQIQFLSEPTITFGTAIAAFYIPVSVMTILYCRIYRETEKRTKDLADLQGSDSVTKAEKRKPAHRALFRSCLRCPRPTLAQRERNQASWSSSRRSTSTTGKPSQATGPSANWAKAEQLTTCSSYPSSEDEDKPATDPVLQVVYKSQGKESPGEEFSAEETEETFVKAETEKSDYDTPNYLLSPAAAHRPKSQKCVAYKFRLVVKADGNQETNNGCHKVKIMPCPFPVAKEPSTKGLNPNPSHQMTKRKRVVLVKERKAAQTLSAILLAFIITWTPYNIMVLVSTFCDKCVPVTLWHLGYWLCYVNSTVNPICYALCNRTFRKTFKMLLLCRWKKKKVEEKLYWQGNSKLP
# CHRM5 PAM: human M5 muscarinic receptor positive allosteric modulators, primary screen, CHO-K1 cells, Fluo-8 calcium fluorescence; CHO-K1 hM5, ACh EC20 PAM; 0% = ACh EC20, 100% = ACh EC100; activation, % at 3 µM; 0.3% of 360,000 active; AID 624038, 2012;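 active means activation above the run cutoff, the mean activation of all test compounds plus 3 SD, cut at about 18% in these data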
#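 Probe or stimulus: acetylcholine, EC20 level; Assay system: human M5 receptor in CHO-K1 cells; Schedule: compound preincubation 140 s before EC20 acetylcholine addition; Technique: intracellular calcium via Fluo-8 fluorescence; Dosing: single-point, 3 µM nominal; Read-out basis: percent activation from peak-over-basal fluorescence ratio, scaled EC20-to-EC100 acetylcholine; Repeats: one well per compound, no replicates.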
# CHRM4 agonist: human M4 muscarinic receptor agonists, primary screen, CHO-K1 cells, Fluo-8 calcium fluorescence. Muscarinic acetylcholine receptor M4 (Homo sapiens), P08173. CHO-K1 hM4/Gqi5; vehicle 0%, full acetylcholine response 100%. activation, % at 3 µM. 0.14% of 360,000 active;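 active means activation above the run mean over all test wells plus 3 SD, cut at about 32% in these data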;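 further: peak over basal fluorescence ratio per well then scaled between controls; 0% = DMSO wells and 100% = acetylcholine at EC100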
# CHRM4 PAM: human M4 muscarinic receptor positive allosteric modulators, primary screen, CHO-K1 cells, Fluo-8 calcium fluorescence | activation, % at 3 µM | Muscarinic acetylcholine receptor M4 (Homo sapiens), P08173 | CHO-K1 hM4/Gqi5, ACh EC20; 0% = ACh EC20, 100% = maximal ACh | 0.4% of 360,000 active;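 active means activation above its plate's cutoff, the mean activation of sample wells plus 3 SD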
# CHRM5 antagonist: human M5 muscarinic receptor antagonists, primary screen, CHO cells, Fluo-8 calcium fluorescence | Muscarinic acetylcholine receptor M5 (Homo sapiens), P08912 | CHO-hM5 cells, ACh EC80 | inhibition, % at 3 µM | 0.59% of 360,000 active | AID 624040, 2012;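 active means inhibition above a per-plate cutoff, the mean of that plate's test compounds plus 3 SD, cut at about 27% in these data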;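 further: 0% = acetylcholine EC80 with DMSO and 100% = DMSO without agonist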
# Starred values were filed as active, the others as inactive; ! = not confirmed by another sample. In the library only some 1.8% were active in any assay of this set; here they are far more common.
SMILES,CHRM4 antagonist,CHRM5 agonist,CHRM5 PAM,CHRM4 agonist,CHRM4 PAM,CHRM5 antagonist
Cc1ccc2nc(SCC(=O)N3CCC(Cc4ccccc4)CC3)nc(=O)n2c1,-7.3,-2.7,-17.8,34.9*,-14.7,4.6
C=CCc1ccccc1Oc1cc(OC)nc(N)n1,2.7,-2.9,0.9,0.4,0.2,2.7
C=CCN(CC=C)C(=O)C1c2ccccc2Oc2ccccc21,-4.3,-2.4,-1.0,-1.8,5.2,-2.3
CC(C)CN1Cc2ccccc2Oc2cc(Br)ccc2S1(=O)=O,-8.4,21.8,12.1,8.7,24.6*,1.4
O=C(NCc1ccc2c(c1)OCO2)c1c(-c2ccccc2)sc2ccccc12,-10.1,-3.1,-0.5,1.5,2.7,-2.7
CN(C(=O)Cn1nc(C(=O)O)c2ccccc2c1=O)C1(C#N)CCCCC1,-26.4,0.5,5.0,0.9,23.3*,3.1
CCOc1ccc(NC(=NCc2ccc3c(c2)OCO3)SC2CC(=O)N(c3ccccc3)C2=O)cc1 (stereo unspecified),-4.4,-0.6,4.4,0.1,1.2,-2.1
O=[N+]([O-])c1ccccc1CN1CCN(S(=O)(=O)Cc2ccccc2)CC1,-0.3,-2.2,1.8,2.0,15.0,5.1
CC1=CC(C)(C)N2C(=O)C(=O)c3cc(OC(=O)c4ccco4)cc1c32,-1.5,35.9*,-11.7,20.3,-11.4,9.2
CCN(c1ccccc1)S(=O)(=O)c1cc(C(=O)O)ccc1C,-0.6,-1.9,12.9,-0.1,17.3*,-6.5
O=C(CSc1nc2ccccc2c(=O)n1CCCN1CCOCC1)NC12CC3CC(CC(C3)C1)C2,5.2,-5.1,8.6,1.8,-2.9,-8.6
Cn1nccc1C(=O)Nc1cccc(S(=O)(=O)N2CCOCC2)c1,7.6,-0.7,2.4,1.4,21.8*,-1.6
O=C(N/N=C/C(Br)=C\c1ccccc1)c1cccs1,-4.3,6.5,22.8*,1.9,-1.3,-29.2
O=[N+]([O-])c1cc(S(=O)(=O)NCCN2CCOCC2)ccc1Sc1nnnn1-c1ccccc1,48.7*,-5.2,-7.7,2.7,-15.5,-1.2
COc1cccc2c1C(=O)CC1C2CCC2CC(=O)CCC21C (stereo unspecified),-12.4,3.8,7.7,1.1,-3.0,5.9
O=C(COc1ccccc1)Nc1nc2cc3c(cc2s1)OCO3,0.4,-3.2,-7.3,4.9,-1.4,26.9*
O=c1ccc2nc3ccccc3sc-2c1,9.0,-2.5,-1.6,0.7,2.2,6.0
CN(CC1COCCO1)C(=O)c1cc(COc2c(F)cccc2F)on1 (stereo unspecified),1.8,-0.2,-0.3,3.2,23.5*,-0.3
CCCCNC(=O)NC1(C(F)(F)F)Oc2ccccc2O1,-5.8,-6.6,1.7,0.1,1.6,-6.7
O=C(CSc1ccccc1Cl)N1CCOCC1,-2.8,-1.8,0.4,0.7,-0.5,10.5
Cc1ccc(NC(=O)CS(=O)(=O)c2cn(CC(=O)N3CCOCC3)c3ccccc23)cc1,35.8*,-2.5,3.2,1.9,25.3,-8.5
COc1cc2c(cc1OC)C(c1cc3cccc(C)c3[nH]c1=O)N(C(=O)c1ccco1)CC2 (stereo unspecified),5.1,-0.6,-6.2,2.6,4.5,25.6
COc1ccc(C(=O)NC(=S)NNC(=O)c2ccc(C)cc2)cc1,15.0,75.3*,-29.9,117.8*,-48.4,5.4
CCN(CC)CCOC(=O)c1ccc(Cl)cc1,-5.3,-13.6,2.9,1.1,5.2,-12.9
Cc1ccccc1C(=O)Nc1ccnn1C1CCN(C(=O)c2ccoc2)CC1,-4.8,-2.3,4.2,3.4,2.1,-7.9
SMILES,CHRM4 antagonist,CHRM5 agonist,CHRM5 PAM,CHRM4 agonist,CHRM4 PAM,CHRM5 antagonist
Cc1ccccc1NS(=O)(=O)c1ccc2c(c1)NC(=O)CO2,-6.0,0.2,1.4,2.1,4.7,3.7
CC(C)(C)NC(=O)C(c1cccs1)N(Cc1ccc(F)cc1)C(=O)c1csnn1 (stereo unspecified),6.0,-4.8,-14.4,3.4,-0.6,37.2*
Cc1ccc(S(=O)(=O)N2CCOC2CNC(=O)C(=O)NCC(C)C)cc1 (stereo unspecified),-9.5,-0.1,13.2,2.1,22.4*,-10.2
CCN1CCC(CN2CCNC2=S)CC1,-0.8,-1.5,3.5,-0.2,-0.2,-6.2
Cc1ccc(Sc2c([N+](=O)[O-])ncn2C)cc1,6.7,-3.3,-0.3,0.1,0.5,1.4
CCCc1c(C(=O)N/N=C/c2ccc(OCc3ccc(F)cc3)cc2)nnn1-c1nonc1N,-4.0,2.0,-5.0,0.5,0.4,1.4
CCOC(=O)c1sc(NC(=O)Nc2ccc(Cl)cc2)cc1C,33.1*,7.2,-27.1,17.3,-16.1,38.0*
COc1ccccc1NC(=S)NC(=O)Cc1ccc(Cl)cc1,1.1,5.0,-6.8,4.4,-4.4,9.0
CCc1ccccc1NC(=O)c1onc(C)c1Cl,55.1*,-1.5,-9.0,0.2,-16.0,7.3
Cc1nn(-c2ccccc2)c(N)c1Sc1cccc([N+](=O)[O-])c1,-10.6,-4.7,-11.3,6.6,-11.4,6.7
N#Cc1c(-c2ccccc2)c(-c2ccccc2)n(Cc2ccco2)c1NC(=O)c1cccs1,-2.0,-0.2,29.1*,-0.9,-0.9,-0.2
O=C(Nc1ccc(-n2ccc(C(F)(F)F)n2)cc1)Nc1cccc(Cl)c1,27.2*,6.7,-30.5,17.7,-49.8,38.2*
O=C(COC(=O)c1ccc(F)c(S(=O)(=O)N2CCOCC2)c1)NCCc1ccccc1,-27.5,1.5,-2.0,1.8,20.6*,0.4
COC(=O)c1ccc(CNC(=O)c2ccc(S(=O)(=O)N(C)c3ccccc3OC)cc2)cc1,8.1,2.8,-19.6,23.9,-10.9,4.3
CCCCCCCCCCCCCCCC[n+]1cccc(C(=O)N(CC)CC)c1,41.3*,-8.4,-33.1,0.8,-10.9,43.4*!
Cc1ccc(-n2nc(C)cc2NC(=O)CC#N)cc1,1.5,-0.9,2.8,0.3,-2.8,3.6
CCCCCCCCCCCCCCCC[N+](C)(C)Cc1ccc(F)cc1,36.3*,-12.6,-35.2,0.4,-10.3,21.4
CCCCc1ccc(/C=C2/C(=O)ON=C2c2ccccc2)s1,-8.0,0.2,11.3,1.6,26.6*,-9.6

# Screens as filed in PubChem.
